A short description of series [1]: Cytotoxicity against african green monkey Vero C1008 cells. In kind it is cell-based. Particulars: chlorocebus sabaeus. The procedure, abridged: (§1)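 MTS (Mosmann-type) viability assay. 10⁴ cells/well in DME with 10% foetal bovine serum plus antibiotics were pre-incubated 24 h at 37 °C, 5% CO2. Medium was then replaced with serial dilutions of compound, a standard toxic compound or DMSO, and incubated a further 24 h. MTS was added and absorbance read at 490 nm after 2 h. DMSO wells were set as 100% viability.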

The test system of series [2] is Mycobacterium tuberculosis. Put plainly: Antitubercular activity against Mycobacterium tuberculosis H37Rv after 4 weeks by agar dilution method. In kind it is functional. The settings on record: 672 h. A digest of the protocol:
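Proportion method on agar: serial twofold dilutions mixed into warm Middlebrook 7H10 agar and set as slants. Each slant surface inoculated with 10⁵ CFU of M. tuberculosis H37Rv in 10 µL, then incubated at 37 °C for 4 weeks. MIC (µg/mL) taken as the lowest concentration giving complete inhibition of colony growth. Rifampicin and isoniazid served as reference drugs.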
For orientation: Agar dilution tests growth on a series of plates holding different concentrations.

The nature of series [3]: Cytotoxicity against mouse bone marrow derived macrophages. In kind it is cell-based. Particulars: macrophage. The procedure, abridged:
as §1

≈ marks a conversion by molar mass, not a printed value.

One may read the MIC as the least concentration at which growth counts as inhibited. With `CC(=O)OC[C@H]1O[C@@H](S(=O)(=O)CC(N)=O)[C@H](OC(C)=O)[C@@H](OC(C)=O)[C@@H]1OC(C)=O`, the Activity entry in series [1] and in series [3] was “Non-toxic” throughout. In series [2], this compound gave an MIC of 3.12 µg/mL (≈ 6.89 µM). For `CC(=O)OC[C@H]1O[C@@H](O[C@H]2[C@H](OC(C)=O)[C@@H](OC(C)=O)[C@H](SCC(N)=O)O[C@@H]2COC(C)=O)[C@H](OC(C)=O)[C@@H](OC(C)=O)[C@H]1OC(C)=O`, in series [2], the MIC is above 12.5 µg/mL.

As to `CC(=O)OC[C@H]1O[C@@H](SCC(N)=O)[C@H](OC(C)=O)[C@@H](OC(C)=O)[C@@H]1OC(C)=O`, the Activity result in series [1] and in series [3] was “Non-toxic” throughout. This compound returned a minimal inhibitory concentration (MIC) in series [2] of 3.12 µg/mL (≈ 7.42 µM).

In series [2], `CCCCCCCCCCCCNC(=O)CS(=O)(=O)[C@@H]1O[C@H](COC(C)=O)[C@@H](OC(C)=O)[C@H](OC(C)=O)[C@H]1OC(C)=O` registered a minimum inhibitory concentration (MIC) above 12.5 µg/mL. In the case of `CCCCCCCCCCCCNC(=O)CS(=O)(=O)[C@@H]1OC[C@@H](OC(C)=O)[C@@H](OC(C)=O)[C@@H]1OC(C)=O`, the MIC in series [2] was above 12.5 µg/mL. Still for that read-out and setting: in the case of `CC(=O)O[C@@H]1[C@@H](OC(C)=O)[C@H](OC(C)=O)CO[C@H]1S(=O)(=O)CC(N)=O` it was 12.5 µg/mL (≈ 32.8 µM). Regarding `CCCCCCCCCCCCNC(=O)CS[C@@H]1OC[C@@H](OC(C)=O)[C@@H](OC(C)=O)[C@@H]1OC(C)=O`, the Activity result in series [1] and in series [3] was “Non-toxic” throughout. The compound also returned an MIC in series [2] of 3.12 µg/mL (≈ 6.04 µM). In series [2], `CCCCCCCCNC(=O)CS(=O)(=O)[C@@H]1O[C@H](COC(C)=O)[C@@H](OC(C)=O)[C@H](OC(C)=O)[C@H]1OC(C)=O` displayed an MIC above 12.5 µg/mL. The same measure, in the same setting: in the case of `CCCCCCCCCCCCNC(=O)CS[C@@H]1O[C@H](COC(C)=O)[C@@H](O[C@@H]2O[C@H](COC(C)=O)[C@H](OC(C)=O)[C@H](OC(C)=O)[C@H]2OC(C)=O)[C@H](OC(C)=O)[C@H]1OC(C)=O` it was above 12.5 µg/mL; in that of `CC(=O)OC[C@H]1O[C@@H](S(=O)(=O)CC(N)=O)[C@@H](OC(C)=O)[C@@H](OC(C)=O)[C@@H]1OC(C)=O`, above 12.5 µg/mL. Same read-out and setting: in the case of `CC(=O)OC[C@H]1O[C@@H](SCC(=O)NCc2ccccc2)[C@H](OC(C)=O)[C@@H](OC(C)=O)[C@@H]1OC(C)=O` it was 6.25 µg/mL (≈ 12.2 µM). Take `CC(=O)OC[C@H]1O[C@@H](SCC(N)=O)[C@H](OC(C)=O)[C@@H](OC(C)=O)[C@H]1OC(C)=O`: the Activity result in series [1] and in series [3] was “Non-toxic” throughout. Further, in series [2], 1.56 µg/mL (≈ 3.7 µM) was the least that counted as inhibitory (MIC).

`CCCCCCCCCCCCNC(=O)CS[C@@H]1O[C@H](COC(C)=O)[C@@H](OC(C)=O)[C@H](OC(C)=O)[C@H]1OC(C)=O` gave a minimal inhibitory concentration (MIC) in series [2] above 12.5 µg/mL.

In the case of `CC(=O)OC[C@H]1O[C@@H](O[C@H]2[C@H](OC(C)=O)[C@@H](OC(C)=O)[C@H](S(=O)(=O)CC(N)=O)O[C@@H]2COC(C)=O)[C@H](OC(C)=O)[C@@H](OC(C)=O)[C@H]1OC(C)=O`, the Activity entry in series [1] and in series [3] was “Non-toxic” in each case. In series [2], this compound registered an MIC of 3.12 µg/mL (≈ 4.21 µM).

`CCCCCCCCNC(=O)CS[C@@H]1O[C@H](COC(C)=O)[C@@H](O[C@@H]2O[C@H](COC(C)=O)[C@H](OC(C)=O)[C@H](OC(C)=O)[C@H]2OC(C)=O)[C@H](OC(C)=O)[C@H]1OC(C)=O` came in with an MIC in series [2] above 12.5 µg/mL. For `CC(=O)OC[C@H]1O[C@@H](SCC(N)=O)[C@H](OC(C)=O)[C@@H](OC(C)=O)[C@@H]1O[C@H]1O[C@H](COC(C)=O)[C@@H](OC(C)=O)[C@H](OC(C)=O)[C@H]1OC(C)=O`, the minimum inhibitory concentration (MIC) in series [2] is above 12.5 µg/mL. Consider `CC(=O)OC[C@H]1O[C@@H](SCC(N)=O)[C@H](OC(C)=O)[C@@H](OC(C)=O)[C@@H]1O[C@@H]1O[C@H](COC(C)=O)[C@@H](OC(C)=O)[C@H](OC(C)=O)[C@H]1OC(C)=O`, for which the MIC in series [2] was above 12.5 µg/mL. In the case of `CC(=O)O[C@@H]1[C@H](OC(C)=O)[C@H](OC(C)=O)CO[C@H]1S(=O)(=O)CC(N)=O`, the Activity entry in series [1] and in series [3] was “Non-toxic” each time. The MIC in series [2] stood at 6.25 µg/mL (≈ 16.4 µM).

Turning to `CCCCCCCCNC(=O)CS[C@@H]1O[C@H](COC(C)=O)[C@@H](OC(C)=O)[C@H](OC(C)=O)[C@H]1OC(C)=O`, in series [2], the MIC is above 12.5 µg/mL. Same read-out and setting: in the case of `CC(=O)OC[C@H]1O[C@@H](S(=O)(=O)CC(N)=O)[C@H](OC(C)=O)[C@@H](OC(C)=O)[C@@H]1O[C@@H]1O[C@H](COC(C)=O)[C@@H](OC(C)=O)[C@H](OC(C)=O)[C@H]1OC(C)=O` it was 25 µg/mL (≈ 33.7 µM); in that of `CC(=O)O[C@H]1[C@H](OC(C)=O)[C@H](OC(C)=O)CO[C@H]1S(=O)(=O)CC(N)=O`, 12.5 µg/mL (≈ 32.8 µM); in that of `CC(=O)O[C@H]1[C@H](OC(C)=O)[C@H](SCC(N)=O)OC[C@H]1OC(C)=O`, above 12.5 µg/mL. Consider `CC(=O)OC[C@H]1O[C@@H](S(=O)(=O)CC(=O)NCc2ccccc2)[C@H](OC(C)=O)[C@@H](OC(C)=O)[C@@H]1OC(C)=O`, for which the Activity entry in series [1] and in series [3] was “Non-toxic” each time. Besides, in series [2], the lowest concentration to inhibit growth (MIC) was 6.25 µg/mL (≈ 11.5 µM).

In series [2], `CCCCCCCCCCCCNC(=O)CS(=O)(=O)[C@@H]1O[C@H](COC(C)=O)[C@@H](O[C@@H]2O[C@H](COC(C)=O)[C@H](OC(C)=O)[C@H](OC(C)=O)[C@H]2OC(C)=O)[C@H](OC(C)=O)[C@H]1OC(C)=O` showed a minimum inhibitory concentration (MIC) above 12.5 µg/mL. Still for that read-out and setting: to `CC(=O)OC[C@H]1O[C@@H](S(=O)(=O)CC(N)=O)[C@H](OC(C)=O)[C@@H](OC(C)=O)[C@@H]1O[C@H]1O[C@H](COC(C)=O)[C@@H](OC(C)=O)[C@H](OC(C)=O)[C@H]1OC(C)=O` belongs 25 µg/mL (≈ 33.7 µM); to `CCCCCCCCNC(=O)CS(=O)(=O)[C@@H]1OC[C@@H](OC(C)=O)[C@@H](OC(C)=O)[C@@H]1OC(C)=O`, above 12.5 µg/mL; to `CC(=O)O[C@@H]1[C@H](OC(C)=O)[C@H](OC(C)=O)CO[C@H]1SCC(N)=O`, 12.5 µg/mL (≈ 35.8 µM). On the same count and under the same terms, in the case of `CC(=O)O[C@@H]1[C@@H](OC(C)=O)[C@H](SCC(N)=O)OC[C@H]1OC(C)=O` it was 12.5 µg/mL (≈ 35.8 µM). In the case of `CC(=O)OC[C@H]1O[C@@H](SCC(N)=O)[C@@H](OC(C)=O)[C@@H](OC(C)=O)[C@@H]1OC(C)=O`, the Activity entry in series [1] and in series [3] was “Non-toxic” each time. This compound came in with an MIC in series [2] of 3.12 µg/mL (≈ 7.42 µM). The compound `CCCCCCCCNC(=O)CS[C@@H]1OC[C@@H](OC(C)=O)[C@@H](OC(C)=O)[C@@H]1OC(C)=O` came in with an MIC in series [2] above 12.5 µg/mL. With `CC(=O)OC[C@H]1O[C@@H](S(=O)(=O)CC(N)=O)[C@H](OC(C)=O)[C@@H](OC(C)=O)[C@H]1OC(C)=O`, the Activity entry in series [1] and in series [3] was “Non-toxic” throughout. Moreover, the minimum inhibitory concentration (MIC) in series [2] came to 3.12 µg/mL (≈ 6.89 µM). The compound `CCCCCCCCNC(=O)CS(=O)(=O)[C@@H]1O[C@H](COC(C)=O)[C@@H](O[C@@H]2O[C@H](COC(C)=O)[C@H](OC(C)=O)[C@H](OC(C)=O)[C@H]2OC(C)=O)[C@H](OC(C)=O)[C@H]1OC(C)=O` registered a minimum inhibitory concentration (MIC) in series [2] above 12.5 µg/mL.

Values taken from ChEMBL document CHEMBL1155086, “Synthesis and evaluation of antitubercular activity of glycosyl thio- and sulfonyl acetamide derivatives” (Bioorg Med Chem Lett, 2008).
